Results reported in ChEMBL document CHEMBL4190394, “Discovery of Novel Pazopanib-Based HDAC and VEGFR Dual Inhibitors Targeting Cancer Epigenetics and Angiogenesis Simultaneously” (J Med Chem, 2018).
The source made the active and inactive calls. The rule behind the calls is not given here.

How the values were obtained:
[1] = target: Histone deacetylase; format: protein assay, Homo sapiens
[2] = target: T1, Vascular endothelial growth factor receptor 2 (Homo sapiens, UniProt P35968); assay: Inhibition of VEGFR-2 (unknown origin) at 0.2 uM after 40 mins by kinase-Glo assay relative to control
How it was run: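 VEGFR-2 tested at a single 200 nM concentration in a Kinase-Glo assay. Compound, kinase, substrate and ATP incubated 40 min at room temperature, then Kinase-Glo reagent added for 15 min and luminescence read. Inhibition rate reported. Replicates n ≥ 2.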

[3] = system: KG-1; assay: Antiproliferative activity against human KG1 cells after 72 hrs by MTT assay; format: functional, cell-based; conditions: KG-1, 72 h
[4] = system: HT-1080; assay: Antiproliferative activity against human HT1080 cells after 72 hrs by MTT assay; format: functional, cell-based; conditions: HT-1080, 72 h
[5] = system: PC-3; assay: Antiproliferative activity against human PC3 cells after 72 hrs by MTT assay; format: functional, cell-based; conditions: PC-3, 72 h
[6] = system: K562; assay: Antiproliferative activity against human K562 cells after 72 hrs by MTT assay; format: functional, cell-based; conditions: K562, 72 h
[7] = system: MOLT-4; assay: Antiproliferative activity against human MOLT4 cells after 72 hrs by MTT assay; format: functional, cell-based; conditions: MOLT-4, 72 h
[8] = system: HEL; assay: Antiproliferative activity against human HEL cells after 72 hrs by MTT assay; format: functional, cell-based
[9] = system: ACHN; assay: Antiproliferative activity against human ACHN cells after 72 hrs by MTT assay; format: functional, cell-based
[10] = system: AGS; assay: Antiproliferative activity against human AGS cells after 72 hrs by MTT assay; format: functional, cell-based
[11] = system: HT-29; assay: Antitumor activity against human HT-29 cells xenografted in BALB/c nu mouse assessed as tumor growth level at 50 mg/kg, po administered for 25 consecutive days measured every 3 days during compound dosing relative to control; format: functional
How it was run: (§1)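 HT-29 cells (1×10^7) implanted s.c. in right flank of male BALB/c-nu mice aged 5–6 weeks. At about 100 mm³ (day 10), mice randomized 6 per group and dosed orally for 25 consecutive days. Controls received PBS with 5% DMSO. T/C is mean RTV (Vt/V0) treated over control. TGI taken from final tumor weights. Student's two-tailed t test.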

[12] = system: Thoracic aorta; assay: Antiangiogenic activity in Sprague-Dawley rat thoracic aorta ring assessed as reduction in micro-vessel growth at 5 uM treated every day for 6 days by matrigel-based inverted microscopic analysis relative to control; format: functional, tissue-based
How it was run: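 Aortas taken from 4–6-week-old Sprague–Dawley rats, cut into 1-mm rings and embedded in Matrigel. Rings held 30 min at 37 °C, 5% CO2, then treated daily for 6 days with compound or 0.5% DMSO vehicle. Microvessel outgrowth photographed on day 7 at ×200. Three independent experiments.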

[13] = system: HT-29; assay: Antitumor activity against human HT-29 cells xenografted in BALB/c nu mouse assessed as tumor growth inhibition at 50 mg/kg, po administered for 25 consecutive days measured every 3 days during compound dosing relative to control; format: functional; conditions: HT-29, po, read-out: TGI
How it was run: as §1

[14] = system: HT-29; assay: Antiproliferative activity against human HT-29 cells after 72 hrs by MTT assay; format: functional, cell-based; conditions: HT-29, 72 h
[15] = system: MDA-MB-231; assay: Antiproliferative activity against human MDA-MB-231 cells after 72 hrs by MTT assay; format: functional, cell-based; conditions: MDA-MB-231, 72 h
[16] = system: HUVEC; assay: Antiangiogenic activity in human HUVEC cells assessed as reduction in capillary-like tubular network formation at 0.1 uM after 6 hrs by phase-contrast microscopy; format: functional, cell-based
How it was run: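 HUVECs trypsinized and seeded at 40000/well on Matrigel polymerized 0.5 h at 37 °C. Cells held 6 h at 37 °C in M199 with 5% FBS, with compound or DMSO. Tube formation viewed and photographed by phase-contrast microscopy at 200 magnification. Three independent experiments.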

[17] = system: HeLa; assay: Antiproliferative activity against human HeLa cells after 72 hrs by MTT assay; format: functional, cell-based
[18] = target: T1, Vascular endothelial growth factor receptor 2; assay: Inhibition of VEGF-stimulated VEGFR2 phosphorylation in human HUVEC cells at 100 nM preincubated for 2 hrs followed by VEGF stimulation by Western blot analysis; format: cell-based
How it was run: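 HUVECs pretreated 2 h with compound or DMSO, then stimulated with VEGF (50 ng/ml). Cells lysed in ice-cold RIPA and protein measured by BCA. Lysates run on SDS-PAGE and immunoblotted for phospho-VEGFR-2, with total VEGFR-2 as loading control. Detection by ECL.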

[19] = target: Histone deacetylase 2 (Homo sapiens, UniProt Q92769)
[20] = target: Histone deacetylase 3 (Homo sapiens, UniProt O15379)
[21] = target: Histone deacetylase 1 (Homo sapiens, UniProt Q13547); assay: Inhibition of HDAC1 (unknown origin) using fluorogenic substrate preincubated for 5 mins followed by substrate addition measured after 30 mins by fluorescence-based assay
[22] = target: Protein deacetylase HDAC6 (Homo sapiens, UniProt Q9UBN7); assay: Inhibition of HDAC6 (unknown origin) using fluorogenic Boc-Lys(acetyl)-AMC as substrate preincubated for 5 mins followed by substrate addition measured after 30 mins by fluorescence-based assay
[23] = target: Histone deacetylase 8 (Homo sapiens, UniProt Q9BY41); assay: Inhibition of HDAC8 (unknown origin) using fluorogenic Boc-Lys(trifluoroacetyl)-AMC as substrate preincubated for 5 mins followed by substrate addition measured after 30 mins by fluorescence-based assay
Sequence of Histone deacetylase 8 (Q9BY41 whole entry): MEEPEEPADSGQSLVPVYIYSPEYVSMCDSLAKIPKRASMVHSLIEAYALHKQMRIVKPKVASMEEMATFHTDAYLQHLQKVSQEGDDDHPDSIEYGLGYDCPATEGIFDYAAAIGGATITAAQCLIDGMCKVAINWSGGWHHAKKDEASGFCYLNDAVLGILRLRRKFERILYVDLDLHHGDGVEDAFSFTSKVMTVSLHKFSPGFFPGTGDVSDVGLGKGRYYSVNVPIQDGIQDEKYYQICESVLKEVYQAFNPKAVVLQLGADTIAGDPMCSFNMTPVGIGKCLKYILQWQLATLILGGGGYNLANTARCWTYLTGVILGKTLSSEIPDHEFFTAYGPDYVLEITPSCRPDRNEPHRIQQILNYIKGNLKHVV

T1 sequence (P35968 whole entry): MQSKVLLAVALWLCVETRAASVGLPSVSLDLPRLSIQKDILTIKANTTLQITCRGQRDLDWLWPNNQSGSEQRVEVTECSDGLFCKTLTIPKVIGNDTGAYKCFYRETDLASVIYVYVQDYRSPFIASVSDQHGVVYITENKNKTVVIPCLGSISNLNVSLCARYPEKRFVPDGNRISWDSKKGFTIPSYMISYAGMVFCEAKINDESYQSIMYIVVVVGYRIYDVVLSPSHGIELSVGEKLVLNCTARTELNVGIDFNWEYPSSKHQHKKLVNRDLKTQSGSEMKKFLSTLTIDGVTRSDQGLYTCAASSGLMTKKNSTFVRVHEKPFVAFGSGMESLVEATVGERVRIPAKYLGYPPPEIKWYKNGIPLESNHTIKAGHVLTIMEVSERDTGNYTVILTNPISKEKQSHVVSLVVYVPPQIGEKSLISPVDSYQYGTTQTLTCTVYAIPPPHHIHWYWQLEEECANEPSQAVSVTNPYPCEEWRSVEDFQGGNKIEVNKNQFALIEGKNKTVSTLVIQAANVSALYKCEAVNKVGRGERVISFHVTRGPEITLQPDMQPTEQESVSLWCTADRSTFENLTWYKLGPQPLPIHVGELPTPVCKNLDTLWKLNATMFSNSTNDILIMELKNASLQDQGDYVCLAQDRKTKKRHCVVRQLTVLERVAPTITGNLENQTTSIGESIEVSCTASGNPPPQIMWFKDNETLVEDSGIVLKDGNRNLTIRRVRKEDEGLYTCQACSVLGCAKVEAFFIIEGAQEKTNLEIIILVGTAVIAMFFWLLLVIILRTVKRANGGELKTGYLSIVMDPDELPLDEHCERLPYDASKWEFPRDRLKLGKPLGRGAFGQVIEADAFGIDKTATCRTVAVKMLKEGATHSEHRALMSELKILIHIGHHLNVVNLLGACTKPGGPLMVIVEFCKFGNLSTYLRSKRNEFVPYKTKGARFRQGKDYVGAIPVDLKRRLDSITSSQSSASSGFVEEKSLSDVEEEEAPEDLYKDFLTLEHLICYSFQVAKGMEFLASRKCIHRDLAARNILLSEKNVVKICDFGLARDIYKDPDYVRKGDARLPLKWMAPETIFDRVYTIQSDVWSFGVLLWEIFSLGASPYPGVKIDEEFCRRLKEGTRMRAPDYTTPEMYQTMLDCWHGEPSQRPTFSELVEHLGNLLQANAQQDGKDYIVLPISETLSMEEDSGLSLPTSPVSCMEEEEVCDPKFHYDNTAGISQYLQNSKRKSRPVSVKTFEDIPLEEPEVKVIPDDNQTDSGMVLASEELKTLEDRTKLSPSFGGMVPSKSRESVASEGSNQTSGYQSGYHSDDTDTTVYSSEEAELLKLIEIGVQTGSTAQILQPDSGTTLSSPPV
Sequence of Histone deacetylase 2 (Q92769 whole entry): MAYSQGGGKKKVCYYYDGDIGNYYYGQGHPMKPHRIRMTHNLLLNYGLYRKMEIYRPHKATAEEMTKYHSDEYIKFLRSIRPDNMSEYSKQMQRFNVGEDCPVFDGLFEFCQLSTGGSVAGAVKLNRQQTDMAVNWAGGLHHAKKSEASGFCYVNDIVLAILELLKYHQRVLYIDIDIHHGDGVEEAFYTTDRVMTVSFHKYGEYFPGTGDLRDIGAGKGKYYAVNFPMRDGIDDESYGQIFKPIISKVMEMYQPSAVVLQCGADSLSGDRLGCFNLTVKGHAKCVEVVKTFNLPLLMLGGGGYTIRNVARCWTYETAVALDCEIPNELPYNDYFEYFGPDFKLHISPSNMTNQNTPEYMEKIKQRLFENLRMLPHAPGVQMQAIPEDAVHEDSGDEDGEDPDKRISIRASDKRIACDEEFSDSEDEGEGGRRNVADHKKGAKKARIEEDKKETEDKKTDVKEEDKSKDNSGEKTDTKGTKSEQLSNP
Sequence of Histone deacetylase 1 (Q13547 whole entry): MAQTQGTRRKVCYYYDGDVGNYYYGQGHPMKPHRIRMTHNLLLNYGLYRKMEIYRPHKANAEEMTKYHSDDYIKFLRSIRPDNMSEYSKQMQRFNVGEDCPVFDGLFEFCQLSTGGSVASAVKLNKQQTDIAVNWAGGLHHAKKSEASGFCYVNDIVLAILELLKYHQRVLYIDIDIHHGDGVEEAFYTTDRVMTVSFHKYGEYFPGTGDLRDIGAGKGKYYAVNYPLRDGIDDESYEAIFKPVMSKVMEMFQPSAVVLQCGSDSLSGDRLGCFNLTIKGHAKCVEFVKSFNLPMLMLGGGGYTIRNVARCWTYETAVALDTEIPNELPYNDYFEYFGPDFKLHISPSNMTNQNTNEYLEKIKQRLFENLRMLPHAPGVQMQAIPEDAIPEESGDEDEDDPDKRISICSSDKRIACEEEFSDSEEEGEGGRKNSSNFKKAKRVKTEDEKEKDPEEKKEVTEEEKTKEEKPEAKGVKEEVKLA
Sequence of Protein deacetylase HDAC6 (Q9UBN7 whole entry): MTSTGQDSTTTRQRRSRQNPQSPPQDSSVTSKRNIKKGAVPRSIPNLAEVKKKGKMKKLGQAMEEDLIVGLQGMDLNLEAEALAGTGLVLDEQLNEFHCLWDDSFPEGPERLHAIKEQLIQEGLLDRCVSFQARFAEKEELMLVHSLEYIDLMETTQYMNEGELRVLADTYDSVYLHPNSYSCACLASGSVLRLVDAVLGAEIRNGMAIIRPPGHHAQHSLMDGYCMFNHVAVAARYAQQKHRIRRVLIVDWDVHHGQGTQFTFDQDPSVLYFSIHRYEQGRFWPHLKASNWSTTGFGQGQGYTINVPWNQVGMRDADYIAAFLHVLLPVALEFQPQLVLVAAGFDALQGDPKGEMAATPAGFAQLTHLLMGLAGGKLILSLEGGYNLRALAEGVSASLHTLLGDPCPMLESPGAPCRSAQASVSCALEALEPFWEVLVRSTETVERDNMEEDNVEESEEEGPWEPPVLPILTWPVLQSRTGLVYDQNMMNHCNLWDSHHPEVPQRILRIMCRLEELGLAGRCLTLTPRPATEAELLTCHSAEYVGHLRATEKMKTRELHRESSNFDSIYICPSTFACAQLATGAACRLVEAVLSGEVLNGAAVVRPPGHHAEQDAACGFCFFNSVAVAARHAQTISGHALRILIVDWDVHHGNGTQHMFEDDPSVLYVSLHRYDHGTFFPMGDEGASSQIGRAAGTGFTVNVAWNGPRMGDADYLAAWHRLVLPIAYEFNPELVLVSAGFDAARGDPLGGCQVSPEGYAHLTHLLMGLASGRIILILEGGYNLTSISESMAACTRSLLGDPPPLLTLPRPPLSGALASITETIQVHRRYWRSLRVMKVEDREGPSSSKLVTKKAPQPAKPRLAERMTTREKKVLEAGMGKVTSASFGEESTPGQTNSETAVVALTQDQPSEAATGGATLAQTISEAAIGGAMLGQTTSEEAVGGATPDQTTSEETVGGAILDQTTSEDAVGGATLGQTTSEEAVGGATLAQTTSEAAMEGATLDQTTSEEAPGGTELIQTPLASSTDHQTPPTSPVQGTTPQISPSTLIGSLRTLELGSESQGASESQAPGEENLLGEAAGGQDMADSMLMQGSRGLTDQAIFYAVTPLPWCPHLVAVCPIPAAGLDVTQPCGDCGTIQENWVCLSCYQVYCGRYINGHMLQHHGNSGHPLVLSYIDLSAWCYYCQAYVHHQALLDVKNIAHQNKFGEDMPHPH
Sequence of Histone deacetylase 3 (O15379 whole entry): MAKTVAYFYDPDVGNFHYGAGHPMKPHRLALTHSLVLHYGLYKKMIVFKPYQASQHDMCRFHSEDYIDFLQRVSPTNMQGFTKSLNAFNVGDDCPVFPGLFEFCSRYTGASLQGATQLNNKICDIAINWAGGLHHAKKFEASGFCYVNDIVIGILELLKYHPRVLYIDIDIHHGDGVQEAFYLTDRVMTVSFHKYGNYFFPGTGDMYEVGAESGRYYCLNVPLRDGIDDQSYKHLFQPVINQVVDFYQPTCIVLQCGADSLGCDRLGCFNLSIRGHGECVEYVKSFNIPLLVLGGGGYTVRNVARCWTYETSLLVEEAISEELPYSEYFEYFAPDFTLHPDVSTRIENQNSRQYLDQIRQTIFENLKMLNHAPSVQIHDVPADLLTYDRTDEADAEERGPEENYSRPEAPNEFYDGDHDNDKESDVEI

| Compound | IC50 [1] [nM] | inhibition [2] [%] | IC50 [5] [nM] | IC50 [6] [nM] | IC50 [7] [nM] | IC50 [3] [nM] | IC50 [8] [nM] | other results |
| --- | --- | --- | --- | --- | --- | --- | --- | --- |
| Cc1c2ccc(N(C)c3ccnc(Nc4ccc(C(=O)NCC(=O)NO)cc4)n3)cc2nn1C | > 20000 | 95 |  |  |  |  |  |  |
| Cc1ccc(Nc2nccc(N(C)c3ccc4c(C)n(C)nc4c3)n2)cc1C(=O)NCCCCCC(=O)NO | 820 | 87 |  |  |  |  |  |  |
| Cc1ccc(Nc2nccc(N(C)c3ccc4c(C)n(C)nc4c3)n2)cc1C(=O)NO | > 20000 | 74 |  |  |  |  |  |  |
| Cc1c2ccc(N(C)c3ccnc(Nc4ccc(C(=O)NO)cc4)n3)cc2nn1C | 11300 | 99 |  |  |  |  |  |  |
| Cc1c2ccc(N(C)c3ccnc(Nc4cccc(C(=O)Nc5ccccc5N)c4)n3)cc2nn1C | 21300 | 63 |  |  |  |  |  |  |
| Cc1c2ccc(N(C)c3ccnc(Nc4ccc(C(=O)NCCC(=O)NO)cc4)n3)cc2nn1C | > 20000 | 99 |  |  |  |  |  |  |
| Cc1c2ccc(N(C)c3ccnc(Nc4ccc(C(=O)NCCCC(=O)NO)cc4)n3)cc2nn1C | 19800 | 99 |  |  |  |  |  |  |
| Cc1ccc(Nc2nccc(N(C)c3ccc4c(C)n(C)nc4c3)n2)cc1S(N)(=O)=O [PAZOPANIB] |  | 95 | > 5000 | > 5000 | > 5000 | > 5000 | > 5000 | IC50 [9]: > 5000 nM; IC50 [4]: > 5000 nM; IC50 [10]: > 5000 nM; T/C [11]: 61%; Activity [12]: Active; inhibition in vivo at 50 mg/kg [13]: 44%; IC50 [14]: > 5000 nM; IC50 [15]: > 5000 nM; Activity [16]: Active; IC50 [17]: > 5000 nM; inhibition [18]: Active |
| Cc1c2ccc(N(C)c3ccnc(Nc4cccc(C(=O)NO)c4)n3)cc2nn1C | > 20000 | 77 |  |  |  |  |  |  |
| Cc1c2ccc(N(C)c3ccnc(Nc4ccc(C(=O)NCCCCC(=O)NO)cc4)n3)cc2nn1C | 680 | 94 |  |  |  |  |  |  |
| Cc1c2ccc(N(C)c3ccnc(Nc4cccc(/C=C/C(=O)NO)c4)n3)cc2nn1C | 3000 | 97 |  |  |  |  |  |  |
| Cc1c2ccc(N(C)c3ccnc(Nc4ccc(/C=C/C(=O)NO)cc4)n3)cc2nn1C | 1400 | 95 | 1600 | 1660 | 590 | 1020 | 750 | IC50 [9]: 3850 nM; IC50 [19]: 5300 nM; IC50 [4]: 3250 nM; IC50 [22]: 1030 nM; IC50 [10]: > 5000 nM; IC50 [14]: 2960 nM; IC50 [15]: 2590 nM; IC50 [23]: 2890 nM; IC50 [17]: 4930 nM |
| Nc1ccccc1NC(=O)c1ccc(CNC(=O)OCc2cccnc2)cc1 [ENTINOSTAT] |  |  | > 5000 | 3660 | 450 | > 5000 | 440 | IC50 [9]: 2400 nM; IC50 [4]: > 5000 nM; IC50 [10]: 340 nM; IC50 [14]: 3100 nM; IC50 [15]: 2550 nM; IC50 [17]: > 5000 nM; inhibition [18]: inactive |
| Cc1c2ccc(N(C)c3ccnc(Nc4cccc(C(=O)NCCCCCC(=O)NO)c4)n3)cc2nn1C | 180 | 90 |  |  |  |  |  |  |

Further lines, with some results ahead:

| IC50 [1] [nM] | inhibition [2] [%] | IC50 [5] [nM] | IC50 [6] [nM] | IC50 [7] [nM] | Compound | IC50 [3] [nM] | IC50 [8] [nM] | other results |
| --- | --- | --- | --- | --- | --- | --- | --- | --- |
| > 20000 | 98 |  |  |  | Cc1c2ccc(N(C)c3ccnc(Nc4ccc(C(=O)NCC(=O)Nc5ccccc5N)cc4)n3)cc2nn1C |  |  |  |
| 25 | 92 | 3420 | 1100 | 270 | Cc1c2ccc(N(C)c3ccnc(Nc4ccc(C(=O)NCCCCCCCC(=O)NO)cc4)n3)cc2nn1C | 930 | 1040 | IC50 [4]: > 5000 nM |
| 5000 | 93 | > 5000 | 4150 | 1150 | Cc1c2ccc(N(C)c3ccnc(Nc4ccc(C(=O)NCCCCCCC(=O)Nc5ccccc5N)cc4)n3)cc2nn1C | 3140 | 1160 |  |
| 15100 | 94 |  |  |  | Cc1c2ccc(N(C)c3ccnc(Nc4ccc(C(=O)NCCCCC(=O)Nc5ccccc5N)cc4)n3)cc2nn1C |  |  |  |
| 17 | 98 | > 5000 | 2890 | 600 | Cc1c2ccc(N(C)c3ccnc(Nc4ccc(C(=O)NCCCCCC(=O)NO)cc4)n3)cc2nn1C | 2310 | 2560 | IC50 [4]: > 5000 nM |
| > 20000 | 97 |  |  |  | Cc1c2ccc(N(C)c3ccnc(Nc4ccc(C(=O)NCCC(=O)Nc5ccccc5N)cc4)n3)cc2nn1C |  |  |  |
| 19000 | 96 |  |  |  | Cc1c2ccc(N(C)c3ccnc(Nc4ccc(C(=O)NCCCC(=O)Nc5ccccc5N)cc4)n3)cc2nn1C |  |  |  |
| 8700 | 92 | > 5000 | 3970 | 560 | Cc1c2ccc(N(C)c3ccnc(Nc4ccc(C(=O)NCCCCCCCC(=O)Nc5ccccc5N)cc4)n3)cc2nn1C | 2680 | 490 | IC50 [9]: 3620 nM; IC50 [19]: 1260 nM; IC50 [4]: > 5000 nM; IC50 [10]: > 5000 nM; IC50 [14]: 2960 nM; IC50 [15]: 2570 nM; IC50 [20]: 660 nM; IC50 [21]: 1460 nM; IC50 [17]: 3070 nM |
| 3000 | 95 | > 5000 | 4310 | 870 | Cc1c2ccc(N(C)c3ccnc(Nc4ccc(C(=O)NCCCCCC(=O)Nc5ccccc5N)cc4)n3)cc2nn1C | 3150 | 2060 |  |
